Here are results for six molecules from ChEMBL document CHEMBL1157465, “Design, synthesis, and biological evaluation of novel 3-aryl-4-(1H-indole-3yl)-1,5-dihydro-2H-pyrrole-2-ones as vascular endothelial growth factor receptor (VEGF-R) inhibitors” (J Med Chem, 2008).

Each structure is given as a SMILES string.

Usually IC50 stands for the concentration at which inhibition is half-maximal. As a reminder, the inhibition is the percentage by which the read-out fell short of the control.

For assay [1], the target named is Angiopoietin-1 receptor (Homo sapiens, UniProt Q02763). Briefly: Inhibition of human recombinant TIE2. In a few lines:
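Recombinant human tyrosine kinases (EPHB4, TIE2, VEGF-R2, VEGF-R3), expressed in Sf9 insect cells as GST- or His-fusions, with poly(Glu,Tyr) 4:1 as substrate. Conditions: 1 µM [γ-33P]ATP, pH 7.5 HEPES buffer with Mg/Mn, DTT and vanadate, 30 °C for 80 min, 1% DMSO. Ten concentrations were tested and IC50 came from scintillation counting of incorporated 33P.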

Assay [2] has as its target T1, Aurora kinase A (Homo sapiens, UniProt O14965).
T1 sequence (O14965 whole entry): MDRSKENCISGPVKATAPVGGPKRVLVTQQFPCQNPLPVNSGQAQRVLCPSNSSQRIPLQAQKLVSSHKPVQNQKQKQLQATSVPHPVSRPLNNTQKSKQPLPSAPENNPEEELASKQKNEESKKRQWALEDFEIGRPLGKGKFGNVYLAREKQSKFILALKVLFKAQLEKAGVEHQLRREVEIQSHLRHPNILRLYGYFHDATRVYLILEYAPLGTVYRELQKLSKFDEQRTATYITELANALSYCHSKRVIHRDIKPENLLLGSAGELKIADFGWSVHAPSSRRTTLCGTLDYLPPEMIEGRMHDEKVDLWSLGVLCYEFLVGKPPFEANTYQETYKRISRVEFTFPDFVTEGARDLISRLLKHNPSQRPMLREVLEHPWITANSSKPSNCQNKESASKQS
Briefly: Inhibition of human recombinant Aurora A. An outline of the steps:
(§1)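 Aurora-A or Aurora-B, human cDNA expressed in Sf9 cells as tagged recombinant protein, phosphorylating Tetra(LRRWSLG). Reactions used 60 mM HEPES pH 7.5, Mg2+/Mn2+ (3 mM each), 1.2 mM DTT, vanadate and 1 µM [γ-33P]ATP, ran 80 min at 30 °C and were stopped with 2% H3PO4.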

Assay [3] is filed under the species Homo sapiens. Briefly: Antiangiogenic activity in VEGF-induced HLMEC assessed as sprouts per bead at 1.3 uM after 24 hrs by sprouting assay. It counts as functional. An outline of the steps:
(§2)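 HLMEC seeded on cytodex-3 microcarrier beads and embedded in 3D fibrinogen gel with 20 ng/mL VEGF plus compound at a final 1.3 or 2.6 µM (from 1 mM DMSO stock). Gel polymerised with 0.65 U/mL thrombin and overlaid with MCDB131, 5% FCS, 5% human serum and 200 U/mL Trasylol. Negative control: gel without growth factors. After 24 h, fixed in 1% PFA; sprouts per 50 beads counted microscopically. Triplicates per condition, n = 9 experiments.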

Assay [4] deals with Proto-oncogene tyrosine-protein kinase Src (Homo sapiens, UniProt P12931). Briefly: Inhibition of human recombinant SRC. In a few lines:
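Human kinases expressed in Sf9 cells via baculovirus as GST or His fusions and affinity purified. 33PanQinase assay in 60 mM HEPES-NaOH pH 7.5, 3 mM MgCl2, 3 mM MnCl2, 3 µM orthovanadate, 1.2 mM DTT, 1 µM [γ-33P]ATP, 1% DMSO; 30 °C, 80 min. Substrates: poly(Glu,Tyr) 4:1 for ERBB2, IGF1-R and SRC; poly(Ala,Glu,Lys,Tyr) 6:2:5:1 for FLT3. IC50 from 10 concentrations by scintillation counting.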

The target in assay [5] is T2, NUAK family SNF1-like kinase 1 (Homo sapiens, UniProt O60285).
T2 sequence (O60285 whole entry): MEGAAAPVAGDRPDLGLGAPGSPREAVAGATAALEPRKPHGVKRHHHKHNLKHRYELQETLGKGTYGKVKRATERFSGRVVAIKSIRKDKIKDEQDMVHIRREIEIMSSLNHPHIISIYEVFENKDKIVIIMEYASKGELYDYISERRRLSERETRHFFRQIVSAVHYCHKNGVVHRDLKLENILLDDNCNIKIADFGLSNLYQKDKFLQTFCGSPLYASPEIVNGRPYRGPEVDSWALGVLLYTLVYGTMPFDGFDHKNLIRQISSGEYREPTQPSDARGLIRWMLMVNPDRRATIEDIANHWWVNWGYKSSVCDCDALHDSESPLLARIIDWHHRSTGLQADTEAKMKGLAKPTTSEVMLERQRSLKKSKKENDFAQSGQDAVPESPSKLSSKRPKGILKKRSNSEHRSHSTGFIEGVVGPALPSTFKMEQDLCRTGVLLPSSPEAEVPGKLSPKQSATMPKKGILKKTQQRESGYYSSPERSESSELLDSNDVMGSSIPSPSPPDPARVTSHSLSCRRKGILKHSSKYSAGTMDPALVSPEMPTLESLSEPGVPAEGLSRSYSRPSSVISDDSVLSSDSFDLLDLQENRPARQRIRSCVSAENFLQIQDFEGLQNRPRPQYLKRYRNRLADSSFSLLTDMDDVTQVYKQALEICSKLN
Briefly: Inhibition of human recombinant ARK5. In a few lines: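 Human ARK5 made in Sf9 cells by baculovirus (GST- or His-tagged, affinity-purified) and read by autophosphorylation in a 33PanQinase radiometric assay. Buffer: 60 mM HEPES-NaOH pH 7.5, 3 mM MgCl2, 3 mM MnCl2, 3 µM orthovanadate, 1.2 mM DTT, PEG20000 and 1 µM [γ-33P]ATP.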

For assay [6], the target named is Aurora kinase B (Homo sapiens, UniProt Q96GD4). Briefly: Inhibition of human recombinant Aurora B. In a few lines:
as §1

For assay [7], the target named is Cyclin-dependent kinase 4/cyclin D1 (Homo sapiens, UniProt P11802). Briefly: Inhibition of human recombinant CDK4/cyclin D1. In kind it is protein-complex assay. In a few lines: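 CDK4/CycD1 (human, baculovirus/Sf9, affinity-purified) with Rb-CTF as substrate. The radiometric FlashPlate assay held 1 µM [γ-33P]ATP in HEPES-NaOH pH 7.5 with 3 mM MgCl2 and 3 mM MnCl2.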

For assay [8], the species on record is Homo sapiens. Briefly: Antiangiogenic activity in VEGF-induced HLMEC assessed as number of sprouts per bead at 2.6 uM after 24 hrs by sprouting assay. In kind it is functional. In a few lines:
as §2

For assay [9], the target named is Cyclin-dependent kinase 2 (Homo sapiens, UniProt P24941). Briefly: Inhibition of human recombinant CDK2/cyclin A. In a few lines: (§3)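 Human kinases expressed in Sf9 cells by baculovirus as GST or His fusions and affinity purified. Radiometric 33PanQinase assay: 60 mM HEPES-NaOH pH 7.5, 3 mM MgCl2, 3 mM MnCl2, 3 µM orthovanadate, 1.2 mM DTT, 1 µM [γ-33P]ATP, 50-400 ng enzyme, 1% DMSO; 30 °C, 80 min. Substrates: B-Raf-VE, MEK1 KM; CDK2/CycA, histone H1; CK2-A1, casein; COT, autophosphorylation. IC50 from 10 concentrations; 33Pi incorporation by scintillation.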

The target in assay [10] is Focal adhesion kinase 1 (Homo sapiens, UniProt Q05397). Briefly: Inhibition of human recombinant FAK.
In assay [11] the target is Insulin receptor (Homo sapiens, UniProt P06213). Briefly: Inhibition of human recombinant INS-R.
In assay [12] the target is Platelet-derived growth factor receptor beta (Homo sapiens, UniProt P09619). Briefly: Inhibition of human recombinant PDGFRbeta.
Assay [13] concerns the target Mitogen-activated protein kinase kinase kinase 8 (Homo sapiens, UniProt P41279). Briefly: Inhibition of human recombinant COT. In a few lines: as §3

Proto-oncogene tyrosine-protein kinase Src, sequence (P12931 2-536 limits assumed): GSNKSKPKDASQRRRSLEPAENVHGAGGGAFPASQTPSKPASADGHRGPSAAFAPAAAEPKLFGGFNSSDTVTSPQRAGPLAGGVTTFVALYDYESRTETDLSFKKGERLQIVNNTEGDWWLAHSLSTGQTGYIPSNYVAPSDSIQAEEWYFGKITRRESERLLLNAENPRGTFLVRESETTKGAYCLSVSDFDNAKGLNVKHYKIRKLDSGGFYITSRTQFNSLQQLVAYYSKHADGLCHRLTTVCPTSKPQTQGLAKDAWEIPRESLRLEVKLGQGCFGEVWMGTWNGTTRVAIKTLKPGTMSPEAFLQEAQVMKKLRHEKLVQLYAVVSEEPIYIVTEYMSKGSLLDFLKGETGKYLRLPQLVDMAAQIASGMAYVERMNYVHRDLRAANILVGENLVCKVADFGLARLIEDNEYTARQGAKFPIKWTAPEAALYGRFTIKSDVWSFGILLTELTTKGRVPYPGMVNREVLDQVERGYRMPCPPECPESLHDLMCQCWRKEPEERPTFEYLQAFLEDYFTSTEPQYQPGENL
Aurora kinase B, sequence (Q96GD4 whole entry): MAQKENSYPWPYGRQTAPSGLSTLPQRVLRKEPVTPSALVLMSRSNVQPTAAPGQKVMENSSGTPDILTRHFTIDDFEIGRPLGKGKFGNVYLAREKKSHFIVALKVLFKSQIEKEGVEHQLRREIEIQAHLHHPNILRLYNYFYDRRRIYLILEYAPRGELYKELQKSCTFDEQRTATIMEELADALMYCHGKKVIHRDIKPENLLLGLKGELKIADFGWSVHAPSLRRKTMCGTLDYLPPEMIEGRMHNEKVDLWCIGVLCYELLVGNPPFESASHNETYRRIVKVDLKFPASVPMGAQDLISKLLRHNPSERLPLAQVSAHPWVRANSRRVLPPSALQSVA
Focal adhesion kinase 1, sequence (Q05397 whole entry): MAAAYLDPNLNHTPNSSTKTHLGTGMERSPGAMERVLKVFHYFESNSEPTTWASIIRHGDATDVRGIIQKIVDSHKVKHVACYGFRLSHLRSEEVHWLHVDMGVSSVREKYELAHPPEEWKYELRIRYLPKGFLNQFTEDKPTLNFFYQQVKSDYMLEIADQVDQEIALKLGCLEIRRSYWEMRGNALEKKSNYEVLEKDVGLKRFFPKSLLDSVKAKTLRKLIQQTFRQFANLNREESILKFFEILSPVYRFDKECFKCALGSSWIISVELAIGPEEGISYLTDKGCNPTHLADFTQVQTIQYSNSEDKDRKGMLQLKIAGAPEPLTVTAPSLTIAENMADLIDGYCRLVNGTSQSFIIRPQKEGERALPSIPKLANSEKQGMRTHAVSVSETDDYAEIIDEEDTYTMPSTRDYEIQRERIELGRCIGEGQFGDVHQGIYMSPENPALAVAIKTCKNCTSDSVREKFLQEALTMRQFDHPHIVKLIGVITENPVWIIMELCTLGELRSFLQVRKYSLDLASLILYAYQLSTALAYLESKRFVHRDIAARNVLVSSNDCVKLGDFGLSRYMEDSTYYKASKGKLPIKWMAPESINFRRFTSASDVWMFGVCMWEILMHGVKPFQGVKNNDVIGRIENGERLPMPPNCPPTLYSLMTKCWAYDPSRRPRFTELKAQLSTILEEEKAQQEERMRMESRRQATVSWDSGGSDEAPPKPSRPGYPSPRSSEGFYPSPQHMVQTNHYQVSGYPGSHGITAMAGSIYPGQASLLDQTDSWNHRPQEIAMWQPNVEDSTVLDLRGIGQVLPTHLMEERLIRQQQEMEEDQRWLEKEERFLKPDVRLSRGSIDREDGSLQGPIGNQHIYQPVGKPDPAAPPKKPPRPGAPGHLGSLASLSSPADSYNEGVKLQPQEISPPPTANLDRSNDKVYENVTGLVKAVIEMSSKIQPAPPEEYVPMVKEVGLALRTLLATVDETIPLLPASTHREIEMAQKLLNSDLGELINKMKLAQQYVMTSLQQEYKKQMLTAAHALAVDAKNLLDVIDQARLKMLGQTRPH
Angiopoietin-1 receptor, sequence (Q02763 whole entry, the tested form may be a part): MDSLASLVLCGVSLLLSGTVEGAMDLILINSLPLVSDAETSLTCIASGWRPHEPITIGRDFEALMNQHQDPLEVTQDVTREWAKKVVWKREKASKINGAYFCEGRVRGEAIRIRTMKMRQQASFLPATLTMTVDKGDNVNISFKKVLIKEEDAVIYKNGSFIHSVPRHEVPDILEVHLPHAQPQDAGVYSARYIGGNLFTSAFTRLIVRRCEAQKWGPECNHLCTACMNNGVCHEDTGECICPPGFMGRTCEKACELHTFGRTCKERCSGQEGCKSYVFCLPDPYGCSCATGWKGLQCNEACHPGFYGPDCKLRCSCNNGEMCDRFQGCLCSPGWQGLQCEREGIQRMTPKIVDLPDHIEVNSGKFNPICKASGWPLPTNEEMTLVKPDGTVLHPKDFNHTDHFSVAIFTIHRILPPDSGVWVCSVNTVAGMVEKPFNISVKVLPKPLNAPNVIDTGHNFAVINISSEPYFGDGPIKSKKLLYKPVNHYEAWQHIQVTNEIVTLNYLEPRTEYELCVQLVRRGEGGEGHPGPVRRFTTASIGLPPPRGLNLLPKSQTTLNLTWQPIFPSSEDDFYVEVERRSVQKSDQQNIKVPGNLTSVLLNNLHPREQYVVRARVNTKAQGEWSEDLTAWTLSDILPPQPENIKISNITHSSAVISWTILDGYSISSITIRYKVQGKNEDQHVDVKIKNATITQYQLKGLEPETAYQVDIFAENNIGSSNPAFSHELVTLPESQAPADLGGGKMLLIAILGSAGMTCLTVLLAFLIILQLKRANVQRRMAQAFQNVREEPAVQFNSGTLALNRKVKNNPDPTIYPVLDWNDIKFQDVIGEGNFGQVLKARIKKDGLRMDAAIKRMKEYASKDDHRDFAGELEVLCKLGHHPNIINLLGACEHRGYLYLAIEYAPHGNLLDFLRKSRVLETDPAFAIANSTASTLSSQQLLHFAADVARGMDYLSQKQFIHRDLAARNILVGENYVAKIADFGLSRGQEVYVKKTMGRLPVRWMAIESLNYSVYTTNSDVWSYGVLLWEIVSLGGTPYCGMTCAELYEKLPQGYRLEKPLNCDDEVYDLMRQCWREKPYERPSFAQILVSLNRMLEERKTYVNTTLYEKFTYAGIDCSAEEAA
Cyclin-dependent kinase 4/cyclin D1, sequence (P11802 whole entry): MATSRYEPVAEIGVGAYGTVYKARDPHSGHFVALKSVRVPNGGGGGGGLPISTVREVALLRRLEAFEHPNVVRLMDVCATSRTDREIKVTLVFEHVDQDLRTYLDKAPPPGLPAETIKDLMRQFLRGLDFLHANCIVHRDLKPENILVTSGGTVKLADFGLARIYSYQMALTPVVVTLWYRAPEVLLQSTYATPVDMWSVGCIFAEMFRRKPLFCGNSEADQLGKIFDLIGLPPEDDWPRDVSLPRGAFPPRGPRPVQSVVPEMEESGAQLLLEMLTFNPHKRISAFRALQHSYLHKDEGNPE
Cyclin-dependent kinase 4/cyclin D1, sequence (P24385 whole entry, further chain): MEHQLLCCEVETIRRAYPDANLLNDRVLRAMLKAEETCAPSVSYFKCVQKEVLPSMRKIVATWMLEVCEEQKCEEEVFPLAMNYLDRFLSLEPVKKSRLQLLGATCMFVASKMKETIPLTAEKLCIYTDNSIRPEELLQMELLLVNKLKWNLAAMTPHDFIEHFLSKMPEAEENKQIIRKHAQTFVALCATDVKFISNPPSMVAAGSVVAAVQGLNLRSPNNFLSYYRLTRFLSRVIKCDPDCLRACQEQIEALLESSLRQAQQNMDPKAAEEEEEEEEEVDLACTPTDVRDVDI
Mitogen-activated protein kinase kinase kinase 8, sequence (P41279 whole entry): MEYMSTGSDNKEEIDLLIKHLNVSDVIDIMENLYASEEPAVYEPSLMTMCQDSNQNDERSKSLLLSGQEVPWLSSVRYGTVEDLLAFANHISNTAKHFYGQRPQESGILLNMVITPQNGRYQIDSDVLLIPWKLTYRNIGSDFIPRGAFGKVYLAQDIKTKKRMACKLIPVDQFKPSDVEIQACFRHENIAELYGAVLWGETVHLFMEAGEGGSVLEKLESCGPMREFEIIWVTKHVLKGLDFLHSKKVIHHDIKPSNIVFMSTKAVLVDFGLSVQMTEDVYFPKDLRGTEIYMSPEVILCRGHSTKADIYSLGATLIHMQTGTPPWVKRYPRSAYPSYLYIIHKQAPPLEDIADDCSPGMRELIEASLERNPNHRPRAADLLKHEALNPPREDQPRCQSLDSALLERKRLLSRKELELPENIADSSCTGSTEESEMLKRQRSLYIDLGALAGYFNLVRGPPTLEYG

As for `COc1cc(C2=C(c3c[nH]c4ccccc34)C(=O)NC2)cc(OC)c1OC`, the IC50 in [1] was found to be 34 µM; in assay [2], 3.2 µM; in [4] it was 41 µM; in assay [5], 1.8 µM; in assay [6], 2.1 µM; in assay [7] it was 30 µM. Further, the inhibition in assay [3] amounted to 34%. Further, the Activity in assay [8] amounted to 2.56.
For `COc1cc(C2=C(c3cn(C)c4ccccc34)C(=O)NC2)cc(OC)c1OC`, the IC50 in [9] came out at 42 µM; in assay [10], 50 µM; in [2], 3.2 µM; in assay [5] it was 4.9 µM; in assay [6] it was 9.8 µM; in [7] it was 40 µM. The IC50 in assay [11] was determined as 47 µM.
Turning to `COc1cc(C2=C(c3cn(CC(O)CO)c4ccccc34)CNC2=O)cc(OC)c1OC` (stereo unspecified), the IC50 is 25 µM in assay [1], 40 µM in assay [12], 47 µM in assay [2] and 34 µM in [5].
For the molecule `COc1cc(C2=C(c3c[nH]c4ccccc34)CNC2=O)cc(OC)c1OC`, the IC50 in assay [10] is 9.5 µM; in [1] it was 5.2 µM; in assay [2] it was 16 µM; in assay [4] it was 14 µM; in assay [13], 32 µM; in assay [6], 46 µM. For the same molecule, the inhibition in assay [3] was 88%. The Activity in [8] worked out at 0.27.
`COc1ccc(C2=C(c3c[nH]c4ccccc34)C(=O)NC2)cc1`: the IC50 came out at 16 µM in assay [2], 2 µM in [5], 4.9 µM in assay [6] and 35 µM in assay [7].
Turning to `COc1cc(C2=C(c3cn(COC(C)(C)C)c4ccccc34)CNC2=O)cc(OC)c1OC`, the IC50 in assay [9] was 23 µM; in assay [10] it was 28 µM; in assay [1] it was 11 µM; in assay [12], 38 µM; in [2] it was 30 µM; in assay [4], 4.4 µM. The IC50 is 9.6 µM in assay [13], 43 µM in [6], 27 µM in assay [7] and 27 µM in assay [11].
